# Data: ChEMBL document CHEMBL1122147, “N,N'-Dialkyl-1,2-bis(hydroxyphenyl)ethylenediamines and N,N-dialkyl-4,5-bis(4-hydroxyphenyl)imidazolidines: syntheses and evaluation of their mammary tumor inhibiting activity” (1982)
# The source made the active and inactive calls. The rule behind the calls is not given here.
# Tests used:
# Rattus norvegicus [1] = organism: Rattus norvegicus; assay: Dehydrogenase activity in regressing DMBA-induced mammary tumor in rats; type: functional
# Procedure, shortened: (§1)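 DMBA-induced rat mammary tumors, growing versus regressing, assayed for glucose-6-phosphate plus 6-phosphogluconate dehydrogenase and p-nitrophenylphosphatase activities (μM/mL); mean ± SD, growing vs regressing compared by Student's t test.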
# Rattus norvegicus [2] = organism: Rattus norvegicus; assay: Dehydrogenase activity in proliferating DMBA-induced mammary tumor in rats; type: functional; procedure, shortened: as §1
# Rattus norvegicus [3] = organism: Rattus norvegicus; assay: p-Nitrophenylphosphatase activity in proliferating DMBA-induced mammary tumor in rats; type: functional; procedure, shortened: as §1
# Rattus norvegicus [4] = organism: Rattus norvegicus; assay: p-Nitrophenylphosphatase activity in regressing DMBA-induced mammary tumor in rats; not significant; type: functional; procedure, shortened: as §1
# Rattus norvegicus [5] = assay: Inhibition of the DMBA-induced mammary carcinoma in 10 rats at 20 mg/kg dose; type: functional
# Procedure, shortened: (§2)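 Established DMBA-induced mammary carcinoma, Sprague-Dawley rats; compound in arachis oil sc three times weekly (Mon, Wed, Fri). Starting tumor area above 140 mm² per animal; percent increase of tumor area after 28 days of therapy, mean values; significance by Wilcoxon-Mann-Whitney U test.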
# [6] = molecular target: T1, Estrogen receptor (Mus musculus) (UniProt O08537+P19785); assay: (§3) Binding affinity for murine Estrogen receptor; No affinity; type: protein assay
# T1 sequence (O08537 whole entry, looked up): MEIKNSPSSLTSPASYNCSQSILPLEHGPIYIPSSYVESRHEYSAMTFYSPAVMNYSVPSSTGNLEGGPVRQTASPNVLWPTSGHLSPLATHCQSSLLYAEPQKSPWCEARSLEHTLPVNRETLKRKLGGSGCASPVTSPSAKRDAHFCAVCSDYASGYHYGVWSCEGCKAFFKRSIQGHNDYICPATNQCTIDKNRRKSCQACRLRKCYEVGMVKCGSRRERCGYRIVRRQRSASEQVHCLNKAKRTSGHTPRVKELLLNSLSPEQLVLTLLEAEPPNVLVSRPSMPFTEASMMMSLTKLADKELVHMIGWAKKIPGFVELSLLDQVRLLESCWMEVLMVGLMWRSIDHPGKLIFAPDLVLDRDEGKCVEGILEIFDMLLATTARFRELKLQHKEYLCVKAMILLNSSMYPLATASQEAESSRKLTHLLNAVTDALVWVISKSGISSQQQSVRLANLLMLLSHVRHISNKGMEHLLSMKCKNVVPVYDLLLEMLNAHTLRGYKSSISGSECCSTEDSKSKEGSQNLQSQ
# T1 sequence (P19785 whole entry, looked up): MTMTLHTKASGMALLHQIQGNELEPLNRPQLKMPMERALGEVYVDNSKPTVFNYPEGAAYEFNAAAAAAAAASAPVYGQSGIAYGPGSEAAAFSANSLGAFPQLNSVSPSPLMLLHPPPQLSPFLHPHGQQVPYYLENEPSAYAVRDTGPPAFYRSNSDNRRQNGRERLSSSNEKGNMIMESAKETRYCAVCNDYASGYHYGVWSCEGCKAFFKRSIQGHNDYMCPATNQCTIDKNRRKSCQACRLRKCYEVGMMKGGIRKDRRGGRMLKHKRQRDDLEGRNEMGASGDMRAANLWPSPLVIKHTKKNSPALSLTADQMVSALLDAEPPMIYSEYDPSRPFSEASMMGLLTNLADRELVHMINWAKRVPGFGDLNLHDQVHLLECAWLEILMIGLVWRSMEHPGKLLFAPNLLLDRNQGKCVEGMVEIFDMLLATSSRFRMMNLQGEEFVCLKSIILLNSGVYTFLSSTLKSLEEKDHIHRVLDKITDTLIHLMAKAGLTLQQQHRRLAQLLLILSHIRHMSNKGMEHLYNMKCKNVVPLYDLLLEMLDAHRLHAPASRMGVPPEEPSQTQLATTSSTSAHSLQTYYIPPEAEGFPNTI
# [7] = molecular target: T1, Estrogen receptor (Mus musculus); assay: In vitro inhibition of murine Estrogen receptor; type: protein assay; design: concentration or dose not given beside the values; conditions: concentration not given here
# [8] = molecular target: T1, Estrogen receptor (Mus musculus); assay: as §3; type: protein assay; remark: listed apart in the source
# [9] = molecular target: T1, Estrogen receptor (Mus musculus); assay: Binding affinity for murine Estrogen receptor; type: protein assay
# Rattus norvegicus [10] = assay: Inhibition of the DMBA-induced mammary carcinoma in 11 rats at 25 mg/kg dose; not significant; type: functional; procedure, shortened: as §2
# MCF7 [11] = assay: Incorporation of [3H]thymidine into estrogen-responsive MCF-7 human breast tumor cells at 10e-8 M with hexestrol; type: functional
# Procedure, shortened: (§4)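 MCF-7 cells plated in medium with 10% FCS, switched next day to 5% dextran-charcoal-stripped calf serum, medium renewed every 72 h. At ~60% confluence compounds added in ethanol (0.1% final), 60 h incubation; 1 μCi [3H]thymidine per well for last 2 h. Acid (10% Cl3AcOH)-precipitable counts from sonicate, dpm/dish, mean of six dishes ± SD.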
# MCF7 [12] = assay: Incorporation of [3H]thymidine into estrogen-responsive MCF-7 human breast tumor cells at 10e-8 M concentration with hexestrol; dpm/dish; type: functional; procedure, shortened: as §4
# Rattus norvegicus [13] = assay: Inhibition of the DMBA-induced mammary carcinoma in 8 rats at 15 mg/kg dose; not significant; type: functional; procedure, shortened: as §2
# MCF7 [14] = assay: Incorporation of [3H]thymidine into estrogen-responsive MCF-7 human breast tumor cells at 10e-5 M; dpm/dish; type: functional; procedure, shortened: as §4
# MCF7 [15] = assay: Incorporation of [3H]thymidine into estrogen-responsive MCF-7 human breast tumor cells at 10e-5 M; type: functional; procedure, shortened: as §4
# MCF7 [16] = assay: Incorporation of [3H]thymidine into estrogen-responsive MCF-7 human breast tumor cells at 10e-8 M with hexestrol; dpm/dish; type: functional; procedure, shortened: as §4
structure (smiles),measurement,setting,value
"CCCCNC(c1ccc(O)cc1)C(NCCCC)c1ccc(O)cc1.Cl.Cl (single isomer, unassigned; (+))",Activity,Rattus norvegicus [1],101.8 uM ml-1
same,Activity,Rattus norvegicus [2],191.7 uM ml-1
same,Activity,Rattus norvegicus [3],39.4 uM ml-1
same,Activity,Rattus norvegicus [4],48.4 uM ml-1
same,Increase,Rattus norvegicus [5],112%
CCCCCNC(c1ccc(OC)cc1)C(NCCCCC)c1ccc(OC)cc1 (stereo not given),Ka,[6],inactive
"CCCCN1CN(CCCC)C(c2ccc(O)cc2)C1c1ccc(O)cc1 (single isomer, unassigned; (+))",inhibition,[7],3%
CCCCN1C(c2ccc(O)cc2)C(c2ccc(O)cc2)N(CCCC)C1c1ccccc1 (racemic),inhibition,[7],39%
CCCCN1C(=S)N(CCCC)C(c2ccc(O)cc2)C1c1ccc(O)cc1 (racemic),inhibition,[7],75%
CNC(c1ccc(OC)cc1)C(NC)c1ccc(OC)cc1 (stereo not given),Ka,[6],inactive
CCCCCCNC(c1ccc(OC)cc1)C(NCCCCCC)c1ccc(OC)cc1 (stereo not given),Ka,[8],inactive
CCCCNC(c1ccc(OC)cc1)C(NCCCC)c1ccc(OC)cc1 (stereo not given),Ka,[6],inactive
same,Ka,[8],inactive
CCNC(c1ccc(O)cc1)C(NCC)c1ccc(O)cc1 (stereo not given),Ka,[9],< 10000 M⁻¹
CCCCCCNC(c1ccc(O)cc1)C(NCCCCCC)c1ccc(O)cc1.Cl.Cl (stereo not given),Increase,Rattus norvegicus [10],132%
same,Ka,[9],320000 M⁻¹
CCCCNC(c1ccccc1OC)C(NCCCC)c1ccccc1OC (stereo not given),Ka,[6],inactive
CC/C(=C(\c1ccccc1)c1ccc(OCCN(C)C)cc1)c1ccccc1 [TAMOXIFEN],Activity,MCF7 [11],82%
same,Activity,MCF7 [12],11225
"CCCCNC(c1ccc(O)cc1)C(NCCCC)c1ccc(O)cc1.Cl.Cl (single isomer, unassigned; (-))",Activity,Rattus norvegicus [1],121.3 uM ml-1
same,Activity,Rattus norvegicus [2],183.3 uM ml-1
same,Activity,Rattus norvegicus [3],42.8 uM ml-1
same,Activity,Rattus norvegicus [4],44.9 uM ml-1
same,Increase,Rattus norvegicus [5],115%
CCCCNC(c1ccc(O)cc1)C(NCCCC)c1ccc(O)cc1 (racemic),Ka,[9],3.6e+06 M⁻¹
CCCCN1CN(CCCC)C(c2ccc(O)cc2)C1c1ccc(O)cc1 (racemic) [listing 1 of 2 here],Increase,Rattus norvegicus [13],105%
CCCCNC(c1cccc(OC)c1)C(NCCCC)c1cccc(OC)c1 (stereo not given),Ka,[8],inactive
CCCNC(c1ccc(OC)cc1)C(NCCC)c1ccc(OC)cc1 (stereo not given),Ka,[8],inactive
CCCCN1CN(CCCC)C(c2ccc(O)cc2)C1c1ccc(O)cc1 (stereo in doubt; 7c),inhibition,[7],75%
CCCCNC(c1ccc(O)cc1)C(NCCCC)c1ccc(O)cc1.Cl.Cl (racemic),Activity,MCF7 [11],101%
same,Activity,MCF7 [14],10833
same,Activity,MCF7 [15],79%
same,Activity,MCF7 [16],13942
CCNC(c1ccc(OC)cc1)C(NCC)c1ccc(OC)cc1 (stereo not given),Ka,[8],inactive
CC[C@H](c1ccc(O)cc1)[C@@H](CC)c1ccc(O)cc1 [HEXESTROL],Activity,MCF7 [11],120%
same,Activity,MCF7 [12],16485
"CCCCNC(c1ccc(O)cc1)C(NCCCC)c1ccc(O)cc1 (single isomer, unassigned; (-))",Ka,[6],700000 M⁻¹
CCCCN1CN(CCCC)C(c2ccc(O)cc2)C1c1ccc(O)cc1 (stereo in doubt; 7d),inhibition,[7],0%
CC(C)NC(c1ccc(O)cc1)C(NC(C)C)c1ccc(O)cc1 (stereo not given),Ka,[9],140000 M⁻¹
CCCCNC(c1cccc(O)c1)C(NCCCC)c1cccc(O)c1 (stereo not given),Ka,[9],< 10000 M⁻¹
"CCCCNC(c1ccc(O)cc1)C(NCCCC)c1ccc(O)cc1 (single isomer, unassigned; (+))",Ka,[6],2.1e+07 M⁻¹
CCCCN1C(c2ccc(O)cc2)C(c2ccc(O)cc2)N(CCCC)C1c1ccc(O)cc1 (racemic),inhibition,[7],48%
CNC(c1ccc(O)cc1)C(NC)c1ccc(O)cc1 (stereo not given),Ka,[6],inactive
COc1ccc(C(NC(C)C)C(NC(C)C)c2ccc(OC)cc2)cc1 (stereo not given),Ka,[8],inactive
CCCCNC(c1ccccc1O)C(NCCCC)c1ccccc1O (stereo not given),Ka,[9],inactive
CCCCN1CN(CCCC)C(c2ccc(O)cc2)C1c1ccc(O)cc1 (racemic) [listing 2 of 2 here],inhibition,[7],70%
CCCN1CN(CCC)C(c2ccc(O)cc2)C1c1ccc(O)cc1 (racemic),inhibition,[7],66%
CCCNC(c1ccc(O)cc1)C(NCCC)c1ccc(O)cc1 (stereo not given),Ka,[9],1.1e+06 M⁻¹
CCCCNC(c1ccc(O)cc1)C(NCCCC)c1ccc(O)cc1.Cl.Cl (stereo not given),Increase,Rattus norvegicus [13],475%
CCCCCNC(c1ccc(O)cc1)C(NCCCCC)c1ccc(O)cc1 (stereo not given),Ka,[9],2.2e+06 M⁻¹
